# Test results: ChEMBL document CHEMBL3997782, “Methoxylated 2'-hydroxychalcones as antiparasitic hit compounds” (Eur J Med Chem, 2017)
# How the values were obtained:
# [1] = tested on: 786-0; assay: Mitochondrial toxicity in human 786-O cells at 10 uM by mitotracker red chloromethyl-Xrosamine staining based-uptake method relative to control; type: cell-based; conditions: 786-0, 10 µM
# Procedure, shortened: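 786-O renal carcinoma cells kept in RPMI-1640 with 2 mM glutamine, 10% v/v FCS, streptomycin 100 µg/ml and penicillin G 100 U/ml. Mitochondrial toxicity monitored by MitoTracker Red CMXRos uptake with high-content imaging.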
# [2] = target: CYP2D6 (Homo sapiens, UniProt P10635); assay: Inhibition of human CYP2D6 expressed in baculovirus-infected insect cells at 10 uM using Luciferin-ME EGE as substrate in presence of NADPH by P450-Glo luminescence assay relative to control; type: ADME; conditions: probe Luciferin-ME EGE
# CYP2D6, sequence (P10635 whole entry): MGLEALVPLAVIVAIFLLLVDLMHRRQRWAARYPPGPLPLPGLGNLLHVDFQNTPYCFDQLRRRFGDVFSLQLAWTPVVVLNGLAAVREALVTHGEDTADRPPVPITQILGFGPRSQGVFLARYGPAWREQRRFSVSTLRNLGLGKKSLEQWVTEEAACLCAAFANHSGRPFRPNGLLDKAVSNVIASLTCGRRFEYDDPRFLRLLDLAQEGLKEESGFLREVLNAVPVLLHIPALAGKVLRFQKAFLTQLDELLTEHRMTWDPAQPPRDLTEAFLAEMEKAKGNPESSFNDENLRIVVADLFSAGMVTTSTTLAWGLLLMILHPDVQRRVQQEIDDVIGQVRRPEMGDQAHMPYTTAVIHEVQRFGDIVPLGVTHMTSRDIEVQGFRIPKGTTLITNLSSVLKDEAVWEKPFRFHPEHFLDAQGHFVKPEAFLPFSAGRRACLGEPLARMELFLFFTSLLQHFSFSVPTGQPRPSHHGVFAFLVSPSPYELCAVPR
# Procedure, shortened: (§1)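 CYP enzymes as microsomal preparations from baculovirus-infected insect cells, run on the P450-Glo luminogenic substrate platform. A fall in light output indicates inhibition.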
# [3] = target: CYP2C9 (Homo sapiens, UniProt P11712); assay: Inhibition of human CYP2C9 expressed in baculovirus-infected insect cells at 10 uM using Luciferin-H as substrate in presence of NADPH by P450-Glo luminescence assay relative to control; conditions: probe Luciferin-H
# CYP2C9, sequence (P11712 whole entry): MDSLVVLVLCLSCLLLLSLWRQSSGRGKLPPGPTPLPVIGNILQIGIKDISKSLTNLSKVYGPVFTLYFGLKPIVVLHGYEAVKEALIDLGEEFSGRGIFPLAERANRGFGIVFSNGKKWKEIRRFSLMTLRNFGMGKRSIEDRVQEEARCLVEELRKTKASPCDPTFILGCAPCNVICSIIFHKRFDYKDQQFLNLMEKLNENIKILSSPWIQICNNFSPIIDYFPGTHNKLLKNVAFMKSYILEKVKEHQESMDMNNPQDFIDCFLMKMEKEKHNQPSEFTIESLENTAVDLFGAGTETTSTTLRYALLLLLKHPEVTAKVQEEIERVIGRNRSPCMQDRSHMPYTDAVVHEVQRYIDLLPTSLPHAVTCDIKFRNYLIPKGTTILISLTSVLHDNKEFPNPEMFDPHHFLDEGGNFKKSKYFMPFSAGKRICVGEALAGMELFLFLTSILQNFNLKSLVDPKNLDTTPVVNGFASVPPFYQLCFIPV
# [4] = target: CYP3A4 (Homo sapiens, UniProt P08684); assay: Inhibition of human CYP3A4 expressed in baculovirus-infected insect cells at 10 uM using Luciferin-PFBE as substrate in presence of NADPH by P450-Glo luminescence assay relative to control; type: ADME; conditions: probe Luciferin-PFBE
# CYP3A4, sequence (P08684 whole entry): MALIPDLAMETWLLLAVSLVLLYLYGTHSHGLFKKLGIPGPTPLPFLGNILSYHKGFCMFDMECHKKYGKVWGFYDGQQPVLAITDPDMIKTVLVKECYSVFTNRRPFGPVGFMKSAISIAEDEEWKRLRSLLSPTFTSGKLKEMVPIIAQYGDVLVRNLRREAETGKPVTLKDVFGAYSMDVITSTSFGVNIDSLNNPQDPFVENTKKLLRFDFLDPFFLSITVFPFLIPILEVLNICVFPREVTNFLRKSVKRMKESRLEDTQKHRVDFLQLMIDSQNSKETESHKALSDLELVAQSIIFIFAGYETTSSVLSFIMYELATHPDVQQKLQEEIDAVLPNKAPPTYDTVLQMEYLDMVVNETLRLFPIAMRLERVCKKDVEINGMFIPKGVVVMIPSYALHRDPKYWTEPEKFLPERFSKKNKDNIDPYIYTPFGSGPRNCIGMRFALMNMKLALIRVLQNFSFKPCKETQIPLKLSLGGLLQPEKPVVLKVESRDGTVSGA
# [5] = target: hERG (KCNH2) (Homo sapiens, UniProt Q12809); assay: Inhibition of human ERG at 10 uM by Tracer Red dye based fluorescence polarization assay relative to control; conditions: probe Tracer Red dye
# hERG (KCNH2), sequence (Q12809 whole entry): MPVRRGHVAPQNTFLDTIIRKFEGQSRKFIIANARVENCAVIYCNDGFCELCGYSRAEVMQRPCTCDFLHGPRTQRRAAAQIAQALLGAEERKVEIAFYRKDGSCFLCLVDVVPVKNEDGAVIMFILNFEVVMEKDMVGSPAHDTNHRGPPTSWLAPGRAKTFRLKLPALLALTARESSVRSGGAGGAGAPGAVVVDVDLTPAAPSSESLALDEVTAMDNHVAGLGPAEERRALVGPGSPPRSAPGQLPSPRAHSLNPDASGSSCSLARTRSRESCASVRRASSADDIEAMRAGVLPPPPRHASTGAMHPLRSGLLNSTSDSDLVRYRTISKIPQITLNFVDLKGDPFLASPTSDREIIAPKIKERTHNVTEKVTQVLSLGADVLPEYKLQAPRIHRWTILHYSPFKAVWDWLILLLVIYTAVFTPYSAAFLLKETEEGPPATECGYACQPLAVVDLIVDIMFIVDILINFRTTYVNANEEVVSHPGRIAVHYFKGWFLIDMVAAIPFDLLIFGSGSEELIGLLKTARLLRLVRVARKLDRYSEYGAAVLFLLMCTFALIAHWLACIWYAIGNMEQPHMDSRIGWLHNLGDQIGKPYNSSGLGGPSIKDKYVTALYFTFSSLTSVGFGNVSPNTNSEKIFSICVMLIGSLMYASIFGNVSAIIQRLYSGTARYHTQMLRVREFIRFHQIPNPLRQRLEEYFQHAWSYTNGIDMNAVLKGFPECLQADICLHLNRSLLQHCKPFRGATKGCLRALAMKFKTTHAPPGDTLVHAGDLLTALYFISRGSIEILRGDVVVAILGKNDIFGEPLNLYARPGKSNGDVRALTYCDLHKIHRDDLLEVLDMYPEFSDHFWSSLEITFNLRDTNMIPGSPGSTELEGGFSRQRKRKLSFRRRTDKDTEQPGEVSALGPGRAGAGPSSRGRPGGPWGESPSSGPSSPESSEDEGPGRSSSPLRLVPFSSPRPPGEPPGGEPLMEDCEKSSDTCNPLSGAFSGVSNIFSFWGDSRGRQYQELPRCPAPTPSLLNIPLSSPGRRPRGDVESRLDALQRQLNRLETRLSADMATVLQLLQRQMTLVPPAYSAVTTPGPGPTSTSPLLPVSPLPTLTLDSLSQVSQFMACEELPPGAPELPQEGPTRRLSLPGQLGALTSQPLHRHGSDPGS
# [6] = Cytotoxicity against human […] cells assessed as cell growth at 10 uM by Cell titer-Glo assay relative to control; type: cell-based; conditions: WI-38 cells, read-out: Activity
# Procedure, shortened: (§2)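 A549 and WI-38 cells grown in DMEM with 10% v/v FCS, streptomycin 100 µg/ml and penicillin G 100 U/ml. Cell number read as cellular ATP by CellTiter-Glo luminescence. Growth 60–100% scored non-cytotoxic, 0–60% cytostatic, below 0 cytotoxic.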
# [7] = target: T1, CYP1A2 (Homo sapiens, UniProt P05177); assay: Inhibition of human CYP1A2 expressed in baculovirus-infected insect cells at 10 uM using Luciferin-1A2 as substrate in presence of NADPH by P450-Glo luminescence assay relative to control; type: ADME; conditions: probe Luciferin-1A2; procedure, shortened: as §1
# T1 sequence (P05177 whole entry): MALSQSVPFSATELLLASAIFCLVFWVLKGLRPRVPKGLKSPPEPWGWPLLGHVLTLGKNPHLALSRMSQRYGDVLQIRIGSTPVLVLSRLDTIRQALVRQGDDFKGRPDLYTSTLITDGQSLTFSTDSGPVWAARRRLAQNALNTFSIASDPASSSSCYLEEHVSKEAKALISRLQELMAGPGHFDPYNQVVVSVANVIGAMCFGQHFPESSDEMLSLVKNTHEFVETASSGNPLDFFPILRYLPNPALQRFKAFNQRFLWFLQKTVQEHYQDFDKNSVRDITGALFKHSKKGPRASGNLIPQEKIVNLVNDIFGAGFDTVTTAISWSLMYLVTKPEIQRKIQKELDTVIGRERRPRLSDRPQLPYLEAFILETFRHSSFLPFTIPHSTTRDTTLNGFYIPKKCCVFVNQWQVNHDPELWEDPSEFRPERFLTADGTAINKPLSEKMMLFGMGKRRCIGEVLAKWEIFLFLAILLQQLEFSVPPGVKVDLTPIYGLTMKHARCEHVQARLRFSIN
# [8] = Lipophilicity, log P of the compound; type: physicochemical; conditions: octanol/water
# [9] = target: Aurora kinase B (Homo sapiens, UniProt Q96GD4); assay: Inhibition of N-terminal-GST-tagged recombinant full length human Aurora B expressed in baculovirus infected Sf9 cells at 10 uM using native Swine Myelin Basic Protein as substrate measured after 60 mins by ADP-Glo assay relative to control; conditions: probe native Swine Myelin Basic Protein
# Aurora kinase B, sequence (Q96GD4 whole entry): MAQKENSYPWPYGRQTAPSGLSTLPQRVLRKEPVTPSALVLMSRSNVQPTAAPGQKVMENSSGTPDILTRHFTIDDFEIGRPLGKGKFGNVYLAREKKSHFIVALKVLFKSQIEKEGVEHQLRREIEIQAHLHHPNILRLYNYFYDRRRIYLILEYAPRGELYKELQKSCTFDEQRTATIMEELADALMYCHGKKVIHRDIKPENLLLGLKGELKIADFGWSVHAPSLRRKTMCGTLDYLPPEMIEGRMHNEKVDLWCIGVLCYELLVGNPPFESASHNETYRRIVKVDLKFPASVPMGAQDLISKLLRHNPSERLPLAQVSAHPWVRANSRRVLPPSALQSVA
# Procedure, shortened: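 Aurora B kinase activity measured by ADP-Glo, which detects ADP formed through a coupled luciferase luminescence read-out.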
# [10] = target: CYP2C19 (Homo sapiens, UniProt P33261); assay: Inhibition of human CYP2C19 expressed in baculovirus-infected insect cells at 10 uM using Luciferin-H EGE as substrate in presence of NADPH by P450-Glo luminescence assay relative to control; type: ADME; conditions: probe Luciferin-H EGE; procedure, shortened: as §1
# CYP2C19, sequence (P33261 whole entry): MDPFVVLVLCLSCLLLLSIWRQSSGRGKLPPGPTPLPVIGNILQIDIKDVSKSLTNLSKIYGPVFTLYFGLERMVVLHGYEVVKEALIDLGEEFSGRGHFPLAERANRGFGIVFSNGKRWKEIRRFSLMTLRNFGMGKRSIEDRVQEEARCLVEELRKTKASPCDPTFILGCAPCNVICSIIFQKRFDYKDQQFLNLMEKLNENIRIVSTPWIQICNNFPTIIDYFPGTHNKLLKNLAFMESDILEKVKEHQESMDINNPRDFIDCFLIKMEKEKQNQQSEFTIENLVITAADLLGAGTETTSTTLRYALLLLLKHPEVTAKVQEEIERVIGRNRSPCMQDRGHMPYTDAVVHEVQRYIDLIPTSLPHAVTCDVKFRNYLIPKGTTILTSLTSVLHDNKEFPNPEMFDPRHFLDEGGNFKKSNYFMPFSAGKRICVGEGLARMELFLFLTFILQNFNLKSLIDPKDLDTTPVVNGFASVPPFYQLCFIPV
# [11] = tested on: Trypanosoma cruzi; assay: Anti-parasitic activity against Trypanosoma cruzi Y promastigotes infected in HG39 cells at 10 uM by qPCR analysis relative to control; type: functional, cell-based; conditions: in the assay text read “trypomastigotes” for “promastigotes”
# Procedure, shortened: (§3)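 Confluent HG39 cells (3 x 10^6 per well) infected at a 1:1 ratio with blood-derived T. cruzi Y strain trypomastigotes. Growth inhibition was read as parasite gDNA by TaqMan probe-based quantitative real-time PCR.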
# [12] = Cytotoxicity against human THP1 cells by MTT assay; type: cell-based; conditions: THP-1 cells
# Procedure, shortened: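 THP-1 cells differentiated to macrophages with PMA, viability read by colorimetric MTT. CC50 and NOAEL are the arithmetic mean of at least two independent determinations, each run in triplicate.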
# [13] = tested on: Trypanosoma brucei brucei; assay: Anti-parasitic activity against bloodstream form of Trypanosoma brucei brucei Lister 427 at 10 uM after 72 hrs by resazurin-based assay relative to control; type: functional; conditions: Lister 427, 72 h
# Procedure, shortened: (§4)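 Bloodstream-form T. brucei, modified resazurin-based viability assay. EC50 is the arithmetic mean of at least two independent determinations, each run in triplicate.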
# [14] = Cytotoxicity against human A549 cells assessed as cell growth at 10 uM by Cell titer-Glo assay relative to control; type: cell-based; conditions: read-out: Activity; procedure, shortened: as §2
# [15] = tested on: Trypanosoma cruzi; assay: Anti-parasitic activity against Trypanosoma cruzi Y promastigotes infected in HG39 cells by qPCR analysis; type: functional, cell-based; conditions: in the assay text read “trypomastigotes” for “promastigotes”; procedure, shortened: as §3
# [16] = tested on: Trypanosoma brucei brucei; assay: Anti-parasitic activity against bloodstream form of Trypanosoma brucei brucei Lister 427 after 72 hrs by resazurin-based assay; type: functional; conditions: Lister 427, 72 h; procedure, shortened: as §4
# [17] = Selectivity index, ratio of CC50 for human THP1 cells to EC50 for anti-parasitic activity against bloodstream form of Trypanosoma brucei brucei Lister 427; type: toxicity; conditions: THP-1 cells, read-out: Ratio CC50/EC50
# Procedure, shortened: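 SI = CC50 in PMA-differentiated THP-1 macrophages (MTT) divided by the antiparasitic EC50.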
# [18] = tested on: Leishmania infantum; assay: Anti-parasitic activity against Leishmania infantum amastigotes infected in human THP1 cells at 50 uM after 5 days by Giemsa staining based assay relative to control; type: functional, cell-based; conditions: THP-1, 120 h
# Procedure, shortened: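 Intracellular L. infantum amastigotes in host cells, imaged by high-content automated imaging. Host cell number, infected cells and parasites per infected cell were counted. Infection Ratio = infected cells / total cells.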
SMILES,Activity [1] [%],inhibition at 10 µM [2] [%],inhibition at 10 µM [3] [%],inhibition at 10 µM [4] [%],inhibition at 10 µM [5] [%],viability at 10 µM [6] [%],inhibition at 10 µM [7] [%],logP [8],"inhibition at 1 h, 10 µM [9] [%]",inhibition at 10 µM [10] [%],inhibition at 10 µM [11] [%],CC50 [12] [µM],inhibition at 10 µM [13] [%],viability at 10 µM [14] [%],EC50 [15] [µM],EC50 [16] [nM],selectivity ratio [17],inhibition at 50 µM [18] [%],EC50 [18] [nM],EC50 [11] [nM]
COc1ccc(/C=C/C(=O)c2ccc(OC)cc2O)cc1,14.2,47.7,21.7,5,2.7,14.2,39.6,3.88,107,34.2,47,> 100,18,102,,,,,,
COc1cccc(/C=C/C(=O)c2ccc(OC)cc2O)c1,-2.9,58,47.4,-8.3,13.6,63,75.4,3.86,-10.6,63.5,74,> 25,100,110,< 10,3400,≥ 7,21,,
COc1ccc(C(=O)/C=C/c2ccc(OC)c(OC)c2)c(O)c1,-5.8,92.7,10.7,2.4,3.5,128,36.2,3.53,-10.4,50,48,> 100,10,98.8,< 10,,,10,,
COc1ccc(C(=O)/C=C/c2c(OC)cccc2OC)c(O)c1,0,17.1,-25.6,11.8,18.8,0.1,52.8,3.51,92.1,74.9,0,> 100,98,48.2,,3400,≥ 29,,,
COc1cccc(-c2oc3ccccc3c(=O)c2O)c1,,,,,,,,,,,,,,,,2320,4,,,
COc1cccc(/C=C/C(=O)c2cc(OC)ccc2O)c1,13.4,52.2,-31.7,14.3,17.6,87.5,84.2,3.87,-15.1,69.6,28,> 25,100,116,,2100,≥ 12,14,,
COc1ccc2c(=O)c(O)c(-c3cc(OC)c(OC)c(OC)c3)oc2c1,,,,,,,,,,,,,,,,1170,17,,,
COc1ccc2oc(-c3ccc(OC)c(OC)c3)c(O)c(=O)c2c1,,,,,,,,,,,,,,,,2020,5,,,
COc1ccc(O)c(C(=O)/C=C/c2ccc(OC)c(OC)c2)c1,-9.5,93.7,-26.9,-2.7,15.9,114,60,3.52,-10.1,21.4,0,> 50,15,116,,,,16,,
COc1ccc(-c2oc3ccc(OC)cc3c(=O)c2O)cc1,,,,,,,,,,,,,,,,20100,1,,,
COc1cccc(-c2oc3cc(OC)ccc3c(=O)c2O)c1,,,,,,,,,,,,,,,,1140,8,,,
COc1ccc(/C=C/C(=O)c2cc(OC)ccc2O)cc1,15.8,79.6,25.8,6.2,42.1,15.8,85.2,3.87,107,47.3,9,> 100,9,91.3,,,,,,
COc1ccc(O)c(C(=O)/C=C/c2c(OC)cccc2OC)c1,14.6,11.7,36.9,15.3,-7.1,14.6,41.7,3.52,104,61.1,52,> 25,86,103,< 10,2100,≥ 12,,,
COc1cccc(-c2oc3ccc(OC)cc3c(=O)c2O)c1,,,,,,,,,,,,,,,,1430,10,,,
COc1cccc(/C=C/C(=O)c2ccccc2O)c1,6.2,-8.4,17.1,-1.4,11.3,118,85.6,3.94,-6.6,76.2,46,> 25,100,105,,1300,≥ 19,11,,
COc1ccc(-c2oc3cc(OC)ccc3c(=O)c2O)cc1,,,,,,,,,,,,,,,,1100,9,,,
COc1ccc2c(=O)c(O)c(-c3ccc(OC)c(OC)c3)oc2c1,,,,,,,,,,,,,,,,2990,8,,,
C=CC(C)(C)c1cc(/C=C/C(=O)c2ccc(O)cc2)c(OC)cc1O [LICOAGROCHACONE A],,,,,,,,4.74,,,,,,,,,,,,
CCCCCCCCCCCCCCCCOP(=O)([O-])OCC[N+](C)(C)C [MILTEFOSINE],,,,,,,,,,,,,,,,,,,2650,
CC1CS(=O)(=O)CCN1/N=C/c1ccc([N+](=O)[O-])o1 (stereo not drawn) [NIFURTIMOX],,,,,,,,,,,,,,,,,,,,2200
